Laboratory results published in ChEMBL document CHEMBL1147090, “Effect of antibiotics on Staphylococcus aureus producing Panton-Valentine leukocidin” (2007).
Values after ≈ are worked out from the molar mass of the structure shown. Active and inactive are the calls of the source. The calls are words filed in the database; no cut-off is given here.

Key:
Staphylococcus aureus [1] = assay: Decrease in Panton-Valentine leukocidin level in community acquired methicillin-resistant Staphylococcus aureus HT20041010 in CYY medium; type: functional, organism-based
In short: (§1)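 Viable counts by plating diluted broth. Supernatant PVL measured by sandwich ELISA. μg PVL per log10 CFU is expressed as a percentage of the drug-free control. Means ± SD of five (LUG855) or three (clinical isolates) experiments. One-way ANOVA with Dunnett's test.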

Staphylococcus aureus [2] = assay: Antibacterial activity against Staphylococcus aureus LUG855 in CCY media; type: functional
In short: (§2)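 MIC by CLSI-standard broth microdilution, run both in Mueller-Hinton broth and in casein hydrolysate-yeast extract (CCY) medium. Inoculum 5 × 10^5 CFU/ml.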

Staphylococcus aureus [3] = assay: Antibacterial activity against community acquired methicillin-resistant Staphylococcus aureus HT20041010 in CCY media; type: functional; in short: as §2
Staphylococcus aureus [4] = assay: Antibacterial activity against community acquired methicillin-resistant Staphylococcus aureus HT20030203 in CCY media; type: functional; in short: as §2
Staphylococcus aureus [5] = assay: Antibacterial activity against community acquired methicillin-resistant Staphylococcus aureus HT20041010 in Mueller-Hinton medium; type: functional; in short: as §2
Staphylococcus aureus [6] = assay: Antibacterial activity against community acquired methicillin-resistant Staphylococcus aureus HT20010734 in Mueller-Hinton medium; type: functional; in short: as §2
Staphylococcus aureus [7] = assay: Decrease in Panton-Valentine leukocidin level in community acquired methicillin-resistant Staphylococcus aureus HT20040332 in CYY medium; type: functional, organism-based; in short: as §1
Staphylococcus aureus [8] = assay: Antibacterial activity against community acquired methicillin-resistant Staphylococcus aureus HT20040332 in Mueller-Hinton medium; type: functional; in short: as §2
Staphylococcus aureus [9] = assay: Antibacterial activity against community acquired methicillin-resistant Staphylococcus aureus HT20010734 in CCY medium; type: functional; in short: as §2
Staphylococcus aureus [10] = assay: Antibacterial activity against community acquired methicillin-resistant Staphylococcus aureus HT20020488 in Mueller-Hinton medium; type: functional; in short: as §2
Staphylococcus aureus [11] = assay: Decrease in Panton-Valentine leukocidin level in community acquired methicillin-resistant Staphylococcus aureus HT20010734 in CYY medium; type: functional, organism-based; in short: as §1
Staphylococcus aureus [12] = assay: Antibacterial activity against Staphylococcus aureus LUG855 in Mueller-Hinton medium; type: functional; in short: as §2
Staphylococcus aureus [13] = assay: Antibacterial activity against community acquired methicillin-resistant Staphylococcus aureus HT20020488 in CCY medium; type: functional; in short: as §2
Staphylococcus aureus [14] = assay: Decrease in Panton-Valentine leukocidin level in community acquired methicillin-resistant Staphylococcus aureus HT20020488 in CYY medium; type: functional, organism-based; in short: as §1
Staphylococcus aureus [15] = assay: Antibacterial activity against community acquired methicillin-resistant Staphylococcus aureus HT20030203 in Mueller-Hinton medium; type: functional; in short: as §2
Staphylococcus aureus [16] = assay: Decrease in Panton-Valentine leukocidin level in community acquired methicillin-resistant Staphylococcus aureus HT20030203 in CYY medium; type: functional, organism-based; in short: as §1
Staphylococcus aureus [17] = assay: Antibacterial activity against community acquired methicillin-resistant Staphylococcus aureus HT20040332 in CCY media; type: functional; in short: as §2
Staphylococcus aureus [18] = assay: Decrease in Panton-Valentine leukocidin level in Staphylococcus aureus LUG855 in CCY medium; type: functional, organism-based; in short: as §1
Staphylococcus aureus [19] = assay: Increase in Panton-Valentine leukocidin level in community acquired methicillin-resistant Staphylococcus aureus HT20030203 in CYY medium; type: functional, organism-based; in short: as §1
Staphylococcus aureus [20] = assay: Increase in Panton-Valentine leukocidin level in Staphylococcus aureus LUG855 in CCY medium; type: functional, organism-based; in short: as §1
Staphylococcus aureus [21] = assay: Increase in Panton-Valentine leukocidin level in community acquired methicillin-resistant Staphylococcus aureus HT20040332 in CYY medium; type: functional, organism-based; in short: as §1
Staphylococcus aureus [22] = assay: Increase in Panton-Valentine leukocidin level in community acquired methicillin-resistant Staphylococcus aureus HT20041010 in CYY medium; type: functional, organism-based; in short: as §1
Staphylococcus aureus [23] = assay: Increase in Panton-Valentine leukocidin level in community acquired methicillin-resistant Staphylococcus aureus HT20010734 in CYY medium; type: functional, organism-based; in short: as §1

CCC[C@@H]1C[C@@H](C(=O)N[C@@H]([C@H]2O[C@H](SC)[C@H](O)[C@@H](O)[C@H]2O)[C@H](C)Cl)N(C)C1 [CLINDAMYCIN]
Activity (Staphylococcus aureus [1]): Dose-dependent effect
MIC (Staphylococcus aureus [2]): 0.12 mg/L (≈ 0.282 µM)
MIC (Staphylococcus aureus [3]): > 128 mg/L
MIC (Staphylococcus aureus [4]): 0.25 mg/L (≈ 0.588 µM)
MIC (Staphylococcus aureus [5]): > 128 mg/L
MIC (Staphylococcus aureus [6]): 0.12 mg/L (≈ 0.282 µM)
Activity (Staphylococcus aureus [7]): Dose-dependent effect
MIC (Staphylococcus aureus [8]): > 128 mg/L
MIC (Staphylococcus aureus [9]): 0.25 mg/L (≈ 0.588 µM)
MIC (Staphylococcus aureus [10]): > 128 mg/L
Activity (Staphylococcus aureus [11]): Dose-dependent effect
MIC (Staphylococcus aureus [12]): 0.06 mg/L (≈ 0.141 µM)
MIC (Staphylococcus aureus [13]): > 128 mg/L
Activity (Staphylococcus aureus [14]): Dose-dependent effect
MIC (Staphylococcus aureus [15]): 0.12 mg/L (≈ 0.282 µM)
Activity (Staphylococcus aureus [16]): Dose-dependent effect
MIC (Staphylococcus aureus [17]): > 128 mg/L
Activity (Staphylococcus aureus [18]): Dose-dependent effect

CC(=O)NC[C@H]1CN(c2ccc(N3CCOCC3)c(F)c2)C(=O)O1 [LINEZOLID]
Activity (Staphylococcus aureus [1]): Dose-dependent effect
MIC (Staphylococcus aureus [5]): 1 mg/L (≈ 2.96 µM)
MIC (Staphylococcus aureus [6]): 0.5 mg/L (≈ 1.48 µM)
Activity (Staphylococcus aureus [7]): Dose-dependent effect
MIC (Staphylococcus aureus [8]): 1 mg/L (≈ 2.96 µM)
MIC (Staphylococcus aureus [10]): 0.5 mg/L (≈ 1.48 µM)
Activity (Staphylococcus aureus [11]): Dose-dependent effect
MIC (Staphylococcus aureus [12]): 1 mg/L (≈ 2.96 µM)
Activity (Staphylococcus aureus [14]): Dose-dependent effect
MIC (Staphylococcus aureus [15]): 1 mg/L (≈ 2.96 µM)
Activity (Staphylococcus aureus [16]): Dose-dependent effect
Activity (Staphylococcus aureus [18]): Dose-dependent effect

Cc1onc(-c2ccccc2)c1C(=O)N[C@@H]1C(=O)N2[C@@H]1SC(C)(C)[C@@H]2C(=O)O [OXACILLIN]
MIC (Staphylococcus aureus [2]): 0.06 mg/L (≈ 0.149 µM)
Activity (Staphylococcus aureus [19]): Active
MIC (Staphylococcus aureus [3]): 16 mg/L (≈ 39.9 µM)
MIC (Staphylococcus aureus [4]): 16 mg/L (≈ 39.9 µM)
MIC (Staphylococcus aureus [5]): 32 mg/L (≈ 79.7 µM)
MIC (Staphylococcus aureus [6]): 32 mg/L (≈ 79.7 µM)
MIC (Staphylococcus aureus [8]): 16 mg/L (≈ 39.9 µM)
Activity (Staphylococcus aureus [20]): Active
Activity (Staphylococcus aureus [21]): Active
Activity (Staphylococcus aureus [22]): Active
MIC (Staphylococcus aureus [9]): 16 mg/L (≈ 39.9 µM)
MIC (Staphylococcus aureus [10]): 8 mg/L (≈ 19.9 µM)
MIC (Staphylococcus aureus [12]): 0.12 mg/L (≈ 0.299 µM)
MIC (Staphylococcus aureus [13]): 8 mg/L (≈ 19.9 µM)
MIC (Staphylococcus aureus [15]): 32 mg/L (≈ 79.7 µM)
MIC (Staphylococcus aureus [17]): 8 mg/L (≈ 19.9 µM)
Activity (Staphylococcus aureus [23]): Active

CC(=O)O[C@H]1C[C@@]2(C)[C@@H](C[C@@H](O)[C@H]3[C@@]4(C)CC[C@@H](O)[C@@H](C)[C@@H]4CC[C@@]32C)/C1=C(\CCC=C(C)C)C(=O)O [FUSIDIC ACID]
MIC (Staphylococcus aureus [2]): < 0.03 mg/L
MIC (Staphylococcus aureus [3]): 128 mg/L (≈ 248 µM)
MIC (Staphylococcus aureus [4]): 0.06 mg/L (≈ 0.116 µM)
MIC (Staphylococcus aureus [5]): > 128 mg/L
MIC (Staphylococcus aureus [10]): 4 mg/L (≈ 7.74 µM)
MIC (Staphylococcus aureus [12]): < 0.03 mg/L
MIC (Staphylococcus aureus [13]): 4 mg/L (≈ 7.74 µM)
MIC (Staphylococcus aureus [15]): 0.12 mg/L (≈ 0.232 µM)
